Drawing on ChEMBL document CHEMBL6092225, “Design, Synthesis, and Biological Evaluation of [1,2,5]Oxadiazolo[3,4-b]pyridin-7-ol as Mitochondrial Uncouplers for the Treatment of Obesity and Metabolic Dysfunction-Associated Steatohepatitis” (J Med Chem, 2024), this text covers Activity and EC50 for 19 compounds.

Series [1] is described as follows: (§1) Induction of oxygen consumption rate in rat L6 cells upto 200 uM measured for 90 mins by Seahorse assay relative to BAM15. It counts as functional. As to conditions: 1.5 h, up to 200 µM.
The nature of series [2]: Induction of oxygen consumption rate in rat L6 cells measured for 90 mins by Seahorse assay. It counts as functional, cell-based.
For series [3], the system named is L6. The description is as §1. The series is classed as functional.
For series [4], the system named is L6. Put plainly: Induction of oxygen consumption rate in rat L6 cells at 10 uM measured for 90 mins in presence of oligomycin by Seahorse assay. The series is classed as functional, cell-based. Summed up: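 L6 myoblasts in unbuffered DMEM with pyruvate and glutamine (pH 7.4) on Seahorse XF. Mitochondrial stress test: oligomycin 1 µM or vehicle injected, then compound at 10 µM, then antimycin A 10 µM plus rotenone 1 µM at set times. n = 3 wells per condition, mean ± SEM.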

Series [5] can be described thus: Induction of oxygen consumption rate in rat L6 cells assessed as increase in respiration at 10 uM measured for 90 mins in presence of BAM15 by Seahorse assay relative to control. The series is classed as functional. To be noted: 1.5 h.
Series [6] can be described thus: Toxicity in C57BL/6 mouse assessed as change in body temperature at 30 to 1000 mg/kg, po measured for 24 hrs. The series is classed as organism-based. To be noted: in vivo, dose 30-1000 mg/kg. The method in brief:
(§2)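 Male C57BL/6 mice, 9 weeks old, given vehicle or compound at 30, 100, 300 or 1000 mg/kg by single oral gavage. Monitored 24 h after dosing for core temperature by rectal probe, body weight and food intake. n = 3, mean ± SEM.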

Series [7] is described as follows: Toxicity in C57BL/6 mouse assessed as change in body weight at 30 to 1000 mg/kg, po measured for 24 hrs. It counts as organism-based. To be noted: in vivo, dose 30-1000 mg/kg. The method in brief: as §2
Series [8] is described as follows: Toxicity in C57BL/6 mouse assessed as change in appetite at 30 to 1000 mg/kg, po measured for 24 hrs. It counts as organism-based. As to conditions: in vivo, dose 30-1000 mg/kg. Summed up:
as §2

Series [9] can be described thus: Toxicity in C57BL/6 mouse assessed as drug tolerance upto 1000 mg/kg, po measured for 24 hrs. It counts as organism-based. To be noted: in vivo. The method in brief:
as §2

The subject of series [10] is Mus musculus. Kind of series: Effect on calorie intake in diet-induced Gubra-Amylin NASH C57BL/6 mouse model of MASH at 200 mg/kg, po. The series is classed as functional, organism-based. The method in brief:
(§3)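 Male C57BL/6 mice, GAN diet from 5/6 weeks old for 33 weeks, then single-housed and stratified by baseline body weight and body composition. Fed GAN diet alone or GAN diet admixed with compound at 200 mg/kg for 4 weeks, fresh compound daily. Body weight and food intake measured daily, body composition weekly by EchoMRI, organs weighed at end.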

For series [11], the system named is Mus musculus. Put plainly: Anti-obesity activity in diet-induced Gubra-Amylin NASH C57BL/6 mouse model of MASH assessed as decrease in fat mass at 200 mg/kg, po for 4 weeks by EchoMRI analysis. The series is classed as functional, organism-based. Summed up:
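Male C57BL/6 mice kept on GAN diet for 33 weeks, then fed GAN diet with or without compound admixed at 200 mg/kg daily for 4 weeks. Fat and lean mass measured weekly by EchoMRI.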

Series [12] concerns Mus musculus. Put plainly: Effect on liver mass in diet-induced Gubra-Amylin NASH C57BL/6 mouse model of MASH at 200 mg/kg, po for 4 weeks. It counts as functional, organism-based. The method in brief: as §3
The subject of series [13] is Mus musculus. Kind of series: Anti-obesity activity in diet-induced Gubra-Amylin NASH C57BL/6 mouse model of MASH assessed as decrease in plasma ALT level at 200 mg/kg, po for 4 weeks. The series is classed as functional, organism-based. Summed up:
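GAN-diet male C57BL/6 mice given compound admixed in diet at 200 mg/kg daily for 4 weeks. Terminal EDTA plasma taken by cardiac puncture under isoflurane. ALT activity measured by kit assay, samples diluted 1:8 in ALT assay buffer.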

Series [14] concerns Mus musculus. Kind of series: Anti-obesity activity in diet-induced Gubra-Amylin NASH C57BL/6 mouse model of MASH assessed as decrease in liver triglyceride level at 200 mg/kg, po for 4 weeks. The series is classed as functional, organism-based. The method in brief: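 GAN-diet male C57BL/6 mice dosed 200 mg/kg daily in food for 4 weeks. Liver harvested at end, frozen in liquid nitrogen, lipid extracted. Extract heated 10 min at 37 °C, then triglyceride measured by colorimetric assay and normalized to initial grams extracted.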

For series [15], the system named is Mus musculus. Put plainly: Anti-obesity activity in diet-induced Gubra-Amylin NASH C57BL/6 mouse model of MASH assessed as decrease in NAFLD activity score at 200 mg/kg, po for 4 weeks. The series is classed as functional, organism-based. Summed up:
as §3

For series [16], the system named is Mus musculus. Kind of series: Effect on fibrosis stage of liver in diet-induced Gubra-Amylin NASH C57BL/6 mouse model of MASH at 200 mg/kg, po for 4 weeks. The series is classed as functional, organism-based.
Series [17] deals with Mus musculus. Put plainly: Anti-obesity activity in diet-induced Gubra-Amylin NASH C57BL/6 mouse model of MASH assessed at 200 mg/kg, po for 4 weeks by EchoMRI analysis.

Calls of active or inactive are those of the source. No cut-off for these calls is given here.

On to `CC(C)(C)Oc1ccc(Nc2cnc3nonc3c2O)cc1`, for which, in series [1], the Activity was found to be 20%. Besides, the concentration for a half-maximal effect (EC50) (as a rule, the midpoint of the concentration-response curve) in series [2] (read-out: EC50) turned out to be 6 µM.

Turning to `Oc1c(Nc2ccc(-c3ccc(C(F)(F)F)cc3)cc2)cnc2nonc12`, the outcome in the series on L6 [3] was inactive. Moreover, the concentration for a half-maximal effect (EC50) result in [2] is “Not_active”.

With `Oc1c(-c2ccc(-c3ccc(F)cc3)cc2)cnc2nonc12`, the outcome in the series on L6 [3] was inactive. The EC50 entry in [2] was “Not_active”.

Take `Oc1c(Nc2cccc(-c3ccccc3)c2)cnc2nonc12`: the Activity in series [1] is given as 20%. Besides, the EC50 in series [2] (read-out: EC50) came out at 6 µM.

On to `Oc1c(Nc2ccc(-c3ccc(Cl)cc3)cc2)cnc2nonc12`, for which the Activity in series [1] came out at 57%.

Regarding `Oc1c(Nc2ccc(-c3cccc(Cl)c3Cl)cc2)cnc2nonc12`, the outcome with L6 [3] was inactive. For the same compound, the EC50 entry in series [2] is on record as “Not_active”.

Turning to `CC(=O)c1ccc(Nc2cnc3nonc3c2O)cc1`, the outcome in the series with L6 [3] was inactive. The EC50 result in series [2] is “Not_active”.

With `Oc1c(Nc2ccc(F)nc2)cnc2nonc12`, in the series on L6 [3], the outcome was inactive. Moreover, the EC50 result in [2] is “Not_active”.

On to `CCCCc1ccc(Nc2cnc3nonc3c2O)cc1`, for which the EC50 in [2] (read-out: EC50) came to 1 µM.

For `Oc1c(Nc2ccc(-c3cccc(F)c3F)cc2)cnc2nonc12`, the outcome in the series on L6 [3] was inactive. Also, in series [2], the EC50 entry is on record as “Not_active”.

Take `N#Cc1ccc(Nc2cnc3nonc3c2O)cc1`: in the series on L6 [3], the outcome was inactive. The concentration giving a half-maximal response (EC50) result in series [2] was “Not_active”.

On to `Oc1c(Nc2ccc(-c3cccc(Cl)c3)cc2)cnc2nonc12`, for which the Activity entry with L6 [4] was “Active; Action Of Drug Suggests Proton Transport Into Matrix Independent Of Atp Synthase; Activity Of Drug Requires Electron Transport Chain Activity”; in series [5], 300%; in [6], “Non-toxic”; in series [7], “Non-toxic”; in series [8], “Non-toxic”; in series [9] it was “Non-toxic”. For the same compound, the Activity entry with Mus musculus [11] was “Active; Activity Of Drug Indicates Improved Body Composition”; in the series on Mus musculus [12], “Not active; No Significant Change In Liver Mass Was Observed But Showed Improvements In Fatty Liver Disease Phenotypes”; with Mus musculus [15] it was “Active; The Occurence Is Due To Decreased Hepatic Steatosis”. Further, the outcome in the series with Mus musculus [10] and in the series with Mus musculus [16] was inactive. In addition, the outcome in the series with Mus musculus [13], in the series with Mus musculus [14] and in the series with Mus musculus [17] was Active.

As for `Oc1c(Nc2ccc(-c3cc(F)ccc3F)cc2)cnc2nonc12`, the result in the series on L6 [3] was inactive. In addition, the EC50 result in [2] is listed as “Not_active”.

In the case of `Oc1c(Nc2ccc(-c3ccccc3F)cc2)cnc2nonc12`, in the series on L6 [3], the outcome was inactive. The concentration giving a half-maximal response (EC50) entry in [2] is on record as “Not_active”.

Take `Oc1c(Nc2ccccc2-c2ccccc2)cnc2nonc12`: the outcome with L6 [3] was inactive. In addition, the EC50 entry in series [2] is recorded as “Not_active”.

Consider `Oc1c(Nc2ccc(C(F)(F)F)nc2)cnc2nonc12`, for which the result in the series with L6 [3] was inactive. Moreover, the half-maximal effective concentration (EC50) entry in series [2] is given as “Not_active”.

`Oc1c(Nc2ccc(-c3ccc(F)c(F)c3)cc2)cnc2nonc12`: the outcome in the series on L6 [3] was inactive. For the same compound, the EC50 entry in series [2] is “Not_active”.

On to `CC1(C)c2ccccc2-c2ccc(Nc3cnc4nonc4c3O)cc21`, for which the outcome in the series on L6 [3] was inactive. Also, the EC50 entry in series [2] is “Not_active”.

With `Oc1c(Nc2ccc(-c3ccc(F)cc3)cc2)cnc2nonc12`, the Activity in series [1] is 60%.
